Experiments:
Mus musculus [1] = experiment: Antidepressant activity against Swiss-Webster mouse assessed as reduction in duration of immobility at 10 mg/kg, ip after 1 hr by tail suspension behavioral despair test relative to control; type: functional; parameters: scale not given: the % may be the effect or the level left; settings: route intraperitoneal
How it was run: (§1)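 Mice dosed ip at 10 mg/kg in 0.5% w/v CMC in water (0.5 mL per 100 g body weight); controls got CMC alone; imipramine 10 mg/kg as reference. One hour later mice were hung by the tail from a shelf edge 80 cm above the floor, taped about 1 cm from the tail tip. Immobility (passive, completely motionless hanging) timed over 6 min; mean ± S.E.M., % deviation from control.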

Mus musculus [2] = experiment: Antidepressant activity against Swiss-Webster mouse at 10 mg/kg, ip after 1 hr by tail suspension behavioral despair test relative to imipramine; type: functional; settings: route intraperitoneal; how it was run: as §1
[3] = Chemical stability in ferricyanide solution assessed as rate of oxidation by UV spectroscopy; type: physicochemical
[4] = Chemical stability in 30% hydrogen peroxide assessed as rate of oxidation by UV spectroscopy; type: physicochemical
[5] = Stability in phosphate buffer at pH 7.4 after 4 days by HPLC; type: physicochemical
How it was run: (§2)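 Dihydropyridine carrier at 2 × 10^-1 mmol in 0.2 M phosphate buffer (pH 7.4 or 5.8) at room temperature (32 °C), followed for 4 days by HPLC for the parent and its oxidation or degradation products. Pseudo-first-order disappearance constant from linear regression of ln peak area against time; t1/2 calculated; n = 4.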

[6] = Stability in phosphate buffer at pH 5.8 after 4 days by HPLC; type: physicochemical; how it was run: as §2
[7] = Stability in mouse plasma assessed as rate of oxidation by HPLC; type: ADME, cell-free
How it was run: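 Heparinized mouse blood spun 4000 rpm for 20 min; plasma diluted to 80% with phosphate buffer (0.11 mol, pH 7.4) and prewarmed at 37 °C. Methanolic dihydro compound added; kept at 37 °C. Aliquots at 1, 2, 4, 8, 16, 32 and 64 min quenched in ice-cold methanol, frozen at −80 °C, centrifuged, filtered and run on HPLC. K_disapp and t1/2 from linear regression of ln peak area vs time; n = 4.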

[8] = Stability in Swiss-Webster mouse brain homogenate assessed as rate of oxidation by HPLC; type: ADME, tissue-based
How it was run: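 Brains from ten adult male Swiss-Webster mice were washed in ice-cold saline and homogenized in ice-cold isotonic phosphate buffer (0.2 mol, pH 7.4) to give 20% homogenate, then prewarmed 5 min at 37 °C. Methanolic dihydro compound added; held at 37 °C. Samples taken at 1–64 min into ice-cold methanol, frozen at −80 °C, then analysed by HPLC. Pseudo-first-order K and t1/2 from ln peak area vs time; n = 4.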

Brain = experiment: Drug level in Sprague-Dawley rat brain at 20 mg/kg, iv; type: ADME, organism-based; parameters: dose 20 mg/kg, route intravenous; settings: in vivo
How it was run: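 Male Sprague-Dawley rats received a freshly prepared DMF solution (25 mg/mL) via the external jugular vein at 20 mg/kg. Animals sacrificed at 10, 20 and 45 min. Whole brain homogenized in water plus 5% DMF in acetonitrile, then centrifuged; blood precipitated in acetonitrile. Supernatants filtered and the quaternary acid quantified by HPLC against recovery spikes of quaternary salt into blank rat brain and blood.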

SMILES | Activity (Mus musculus [1]) | Activity (Mus musculus [2]) | half-life [3] | half-life [4] | half-life [5] | half-life [6] | half-life [7] | half-life [8] | Drug uptake (Brain)
CCOC(=O)C(C(=O)O)[n+]1ccc(C(=O)N/N=C/c2ccccc2O)cc1.[Br-] (stereo not given) | 30.34% | 78.8% | – | – | – | – | – | – | –
CCOC(=O)C(C(=O)O)[n+]1ccc(C(=O)N/N=C/c2ccccc2Cl)cc1.[Br-] (stereo not given) | 31.42% | 79.6% | – | – | – | – | – | – | –
CCOC(=O)C(C(=O)O)N1C=CCC(C(=O)N/N=C/c2ccc(OC)cc2)=C1 (stereo not given) | – | – | 2.1 min | 3.35 min | 260 min | 196 min | 21.8 min | 10.1 min | –
CN1C=CC(C(=O)N/N=C/c2ccccc2Cl)C=C1 | – | – | 3.3 min | 6.3 min | – | – | – | – | –
CN(C)c1ccc(/C=N/NC(=O)C2C=CN(C(C(=O)O)C(=O)O)C=C2)cc1 | 54.95% | – | 1.14 min | 3.15 min | 248 min | 169 min | 18.9 min | 9.58 min | 29.17 µg/g
CCOC(=O)C(C(=O)O)N1C=CC(C(=O)N/N=C/c2ccccc2O)C=C1 (stereo not given) | 36.7% | 92.8% | 2.48 min | 4.08 min | – | – | – | – | –
CCOC(=O)C(C(=O)O)N1C=CC(C(=O)N/N=C/c2ccccc2Cl)C=C1 (stereo not given) | 40.9% | 86.7% | 3.01 min | 5.3 min | 402 min | 252 min | 23.3 min | 10.7 min | 23.23 µg/g
CN(C)c1ccc(/C=N/NC(=O)c2cc[n+](C(C(=O)O)C(=O)O)cc2)cc1.[Br-] | 50.75% | – | – | – | – | – | – | – | –
CCOC(=O)C(C(=O)O)N1C=CCC(C(=O)N/N=C/c2ccccc2O)=C1 (stereo not given) | 64.55% | – | 2.17 min | 3.85 min | – | – | – | – | –
CCOC(=O)C(C(=O)O)[n+]1cccc(C(=O)N/N=C/c2ccccc2O)c1.[Br-] (stereo not given) | 39.15% | 90.2% | – | – | – | – | – | – | –
CN(C)CCCN1c2ccccc2CCc2ccccc21 [IMIPRAMINE] | 45.14% | – | – | – | – | – | – | – | –

From ChEMBL document CHEMBL1136857, “1-Malonyl-1,4-dihydropyridine as a novel carrier for specific delivery of drugs to the brain” (Bioorg Med Chem, 2009)
